From ChEMBL document CHEMBL1921716, “Discovery of N-[2-hydroxy-6-(4-methoxybenzamido)phenyl]-4- (4-methyl-1,4-diazepan-1-yl)benzamide (darexaban, YM150) as a potent and orally available factor Xa inhibitor” (J Med Chem, 2011)

Legend:
Coagulation factor X [1] = molecular target: T1, Coagulation factor X (Homo sapiens, UniProt P00742); test: Inhibition of human factor 10A using chromogenic substrate S2222 by absorbance measurement at 405 nm
Plasma [2] = test: Anticoagulant activity in mouse plasma assessed as concentration required to double the clotting time by coagulometric analysis; assay type: functional
In short: (§1)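 Citrated blood was spun at 3000 rpm for 10 min to give platelet-poor plasma, stored at −40 °C. Prothrombin time was read on a coagulometer at 37 °C with thromboplastin and compared with a distilled-water control. CT2 (concentration doubling clotting time) was estimated from each concentration–response curve. Each measurement was done three times and reported as the mean.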

Mus musculus [3] = test: Anticoagulant activity in mouse assessed as prothrombin time at 100 mg/kg, po measured after 0.5 hrs by coagulometric analysis relative to control; assay type: functional, ICR
Mus musculus [4] = test: Anticoagulant activity in mouse assessed as prothrombin time at 100 mg/kg, po measured after 2 hrs by coagulometric analysis relative to control; assay type: functional, ICR
[5] = Effective permeability of the compound after 2 hrs by PAMPA at pH 6.5; assay type: ADME; details: read-out: Peff
In short: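 Compound from a 10 mM DMSO stock was diluted to a final concentration of about 50 μM in buffer containing 10% DMSO. Donor was pH 6.5 and acceptor pH 7.4, separated by a filter coated with 20% lecithin in dodecane. Plates were incubated 2 h at 25 °C in saturated humidity. Both compartments were quantified by UV at 270–400 nm against standards, with mass balance, to give Pe (n = 2).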

[6] = Intrinsic clearance in CD1 mouse liver microsomes assessed as compound remaining at 0.2 uM after 30 mins; assay type: ADME, Microsome
Plasma [7] = test: Anticoagulant activity in human plasma assessed as concentration required to double the clotting time by coagulometric analysis; assay type: functional
In short: as §1

Coagulation factor X [8] = molecular target: T1, Coagulation factor X; test: Inhibition of human factor 10A using chromogenic substrate S2222 by dixon plot analysis
In short: (§2)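 Human enzymes were used at final concentrations of 4.2 mU/mL FXa, 0.20 U/mL thrombin, 1.0 U/mL trypsin and 1.7 mU/mL plasma kallikrein. Substrates were S-2222 (FXa, trypsin), S-2238 (thrombin) and S-2302 (kallikrein). Reactions were started by adding enzyme, and hydrolysis was followed at 405 nm at 37 °C. Mode of inhibition came from Lineweaver–Burk plots and Ki from Dixon plots at several substrate concentrations. Values are means of four determinations.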

Trypsin = Trypsin (Homo sapiens, UniProt P07477+P07478+P35030); test: Inhibition of human trypsin using chromogenic substrate S2222 by dixon plot analysis plot; assay type: protein assay
In short: as §2

Prothrombin = Prothrombin (Homo sapiens, UniProt P00734); test: Inhibition of human thrombin using chromogenic substrate S2238 by dixon plot analysis
In short: as §2

Plasma kallikrein = Plasma kallikrein (Homo sapiens, UniProt P03952); test: Inhibition of human plasma kallikrein using chromogenic substrate S2302 by dixon plot analysis
Chain of Plasma kallikrein (P03952 20-390 limits assumed): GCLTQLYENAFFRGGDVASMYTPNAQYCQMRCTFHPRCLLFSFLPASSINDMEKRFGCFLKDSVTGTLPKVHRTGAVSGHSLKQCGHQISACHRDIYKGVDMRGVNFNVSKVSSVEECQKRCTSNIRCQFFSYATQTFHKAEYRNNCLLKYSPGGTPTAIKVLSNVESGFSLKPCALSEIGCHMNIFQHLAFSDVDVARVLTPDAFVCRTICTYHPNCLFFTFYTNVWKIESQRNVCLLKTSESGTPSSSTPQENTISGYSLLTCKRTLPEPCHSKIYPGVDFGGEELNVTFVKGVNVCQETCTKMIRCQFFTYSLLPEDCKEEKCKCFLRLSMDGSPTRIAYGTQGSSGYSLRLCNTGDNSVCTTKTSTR
Chain of Plasma kallikrein (P03952 391-638 limits assumed): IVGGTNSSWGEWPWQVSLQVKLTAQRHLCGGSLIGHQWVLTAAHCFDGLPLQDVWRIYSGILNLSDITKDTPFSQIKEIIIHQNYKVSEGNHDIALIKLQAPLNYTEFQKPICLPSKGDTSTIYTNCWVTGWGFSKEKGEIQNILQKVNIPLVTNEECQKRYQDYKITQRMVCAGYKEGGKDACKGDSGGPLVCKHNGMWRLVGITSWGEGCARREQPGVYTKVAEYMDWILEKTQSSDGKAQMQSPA
In short: as §2

Rattus norvegicus [9] = test: Tmax in F344/DuCrlCrlj rat at 100 mg/kg, po assessed as 3-[(4-methoxybenzoyl)amino]-2-{[4-(4-methyl-1,4-diazepan- 1-yl)benzoyl]amino}phenyl beta-D-glucopyranosiduronic acid level after 24 hrs by LC-MS/MS analysis; assay type: ADME, organism-based; set-up: dose 100 mg/kg, route oral; details: in vivo
In short: (§3)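 Male F344/DuCrlCrlj rats, 6 weeks old and nonfasted, received a single oral dose of 100 mg/kg as the monomaleate salt suspended in 0.5% methylcellulose, dose given as free form. Three rats per time point were bled at 0.5, 1, 2, 4, 8 and 24 h. Plasma was deproteinized with acetonitrile containing internal standards, and parent and glucuronide were measured by LC-MS/MS.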

Rattus norvegicus [10] = test: Cmax in F344/DuCrlCrlj rat at 100 mg/kg, po assessed as 3-[(4-methoxybenzoyl)amino]-2-{[4-(4-methyl-1,4-diazepan- 1-yl)benzoyl]amino}phenyl beta-D-glucopyranosiduronic acid level after 24 hrs by LC-MS/MS analysis; assay type: ADME, organism-based; set-up: dose 100 mg/kg, route oral; details: in vivo
In short: as §3

Rattus norvegicus [11] = test: AUC (0 to 24 hrs) in F344/DuCrlCrlj rat at 100 mg/kg, po assessed as 3-[(4-methoxybenzoyl)amino]-2-{[4-(4-methyl-1,4-diazepan- 1-yl)benzoyl]amino}phenyl beta-D-glucopyranosiduronic acid level after 24 hrs by LC-MS/MS analysis; assay type: ADME, organism-based, Plasma; set-up: time < 24 hr, dose 100 mg/kg, route oral; details: in vivo
In short: as §3

[12] = Tmax in F344/DuCrlCrlj rat at 100 mg/kg, po; assay type: ADME, organism-based; set-up: dose 100 mg/kg, route oral; details: in vivo
In short: as §3

[13] = Cmax in F344/DuCrlCrlj rat at 100 mg/kg, po; assay type: ADME, organism-based; set-up: dose 100 mg/kg, route oral; details: in vivo
In short: as §3

[14] = AUC (0 to 24 hrs) in F344/DuCrlCrlj rat at 100 mg/kg, po; assay type: ADME, organism-based; set-up: time < 24 hr, dose 100 mg/kg, route oral; details: plasma
In short: as §3

T1 sequence (P00742 41-179 limits assumed): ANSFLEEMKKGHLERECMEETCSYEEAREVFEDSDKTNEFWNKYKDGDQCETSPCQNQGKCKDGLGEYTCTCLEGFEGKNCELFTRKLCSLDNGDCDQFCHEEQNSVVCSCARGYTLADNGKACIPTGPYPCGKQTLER
T1 sequence (P00742 235-488 limits assumed): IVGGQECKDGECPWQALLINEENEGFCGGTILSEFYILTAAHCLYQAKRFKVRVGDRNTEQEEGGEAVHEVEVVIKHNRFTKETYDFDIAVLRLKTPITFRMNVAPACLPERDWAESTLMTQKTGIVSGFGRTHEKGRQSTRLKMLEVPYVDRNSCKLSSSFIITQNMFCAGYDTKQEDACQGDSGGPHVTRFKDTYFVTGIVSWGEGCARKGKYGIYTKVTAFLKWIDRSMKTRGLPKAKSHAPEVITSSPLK

Row | Structure (SMILES) | IC50 (Coagulation factor X [1]) | CD (Plasma [2]) | fold change (FC) (Mus musculus [3]) | fold change (FC) (Mus musculus [4]) | further results
1 | COc1ccc(C(=O)Nc2ccccc2NC(=O)c2ccc(OC)cc2)cc1 | 4220 nM |  |  |  | 
2 | COc1ccc(C(=O)Nc2ccc(OC)cc2NC(=O)c2ccc(OC)cc2)cc1 | 6220 nM |  |  |  | 
3 | COc1ccc(C(=O)Nc2ccccc2NC(=O)c2ccc(N3CCCN(C)CC3)cc2)cc1 | 103 nM | 2.8 µM | 1.38 | 1.39 | Papp at 2 h [5]: 42 ×10⁻⁶ cm/s; CLint scaled at 0.2 µM [6]: 2050 mL/min/kg
4 | COc1ccc(C(=O)Nc2ccccc2C(=O)Nc2ccc(N3CCCN(C)CC3)cc2)cc1 | 539 nM |  |  |  | 
5 | COc1ccc(NC(=O)c2ccccc2NC(=O)c2ccc(N3CCCN(C)CC3)cc2)cc1 | 140 nM | 5.9 µM | 1.02 | 0.98 | 
6 | COc1ccc(C(=O)Nc2cccc(OC)c2NC(=O)c2ccc(N3CCCN(C)CC3)cc2)cc1 | 62.6 nM | 3.7 µM | 1.5 | 1.32 | Papp at 2 h [5]: 47.5 ×10⁻⁶ cm/s; CLint scaled at 0.2 µM [6]: 2200 mL/min/kg
7 | COc1ccc(C(=O)Nc2ccc(OC)cc2NC(=O)c2ccc(N3CCCN(C)CC3)cc2)cc1 | 73.4 nM | 7.5 µM | 1.35 | 1.38 | 
8 | COc1ccc(C(=O)Nc2cc(OC)ccc2NC(=O)c2ccc(N3CCCN(C)CC3)cc2)cc1 | 118 nM | 7.1 µM | 1.25 | 1.34 | 
9 | COc1ccc(C(=O)Nc2c(NC(=O)c3ccc(N4CCCN(C)CC4)cc3)cccc2OC)cc1 | 213 nM | 13 µM |  |  | 
10 | COc1ccc(C(=O)Nc2cccc(C(=O)O)c2NC(=O)c2ccc(N3CCCN(C)CC3)cc2)cc1 | 99.2 nM | 9 µM | 1.05 | 1.08 | 
11 | COc1ccc(C(=O)Nc2ccc(C(=O)O)cc2NC(=O)c2ccc(N3CCCN(C)CC3)cc2)cc1 | 31.1 nM | 1.7 µM | 1 | 1 | 
12 | COc1ccc(C(=O)Nc2ccc(O)cc2NC(=O)c2ccc(N3CCCN(C)CC3)cc2)cc1 | 50.3 nM | 1.4 µM | 1.04 | 1 | Papp at 2 h [5]: < 0.3 ×10⁻⁶ cm/s; CLint scaled at 0.2 µM [6]: 1700 mL/min/kg
13 | COc1ccc(C(=O)Nc2cc(O)ccc2NC(=O)c2ccc(N3CCCN(C)CC3)cc2)cc1 | 157 nM | 4.7 µM | 1.02 | 1.01 | 
14 | COc1ccc(C(=O)Nc2cccc(F)c2NC(=O)c2ccc(N3CCCN(C)CC3)cc2)cc1 | 155 nM | 4.3 µM | 1.43 | 1.22 | 
15 | COc1ccc(C(=O)Nc2cccc(OCC(=O)O)c2NC(=O)c2ccc(N3CCCN(C)CC3)cc2)cc1 | 123 nM | 2.8 µM | 0.99 | 0.98 | 
16 | COc1ccc(C(=O)Nc2cccc(OCCO)c2NC(=O)c2ccc(N3CCCN(C)CC3)cc2)cc1 | 106 nM | 3 µM | 1.36 | 1.31 | 
17 | CSc1ccc(C(=O)Nc2cccc(O)c2NC(=O)c2ccc(N3CCCN(C)CC3)cc2)cc1 | 1440 nM |  |  |  | 
18 | CN1CCCN(c2ccc(C(=O)Nc3c(O)cccc3NC(=O)c3ccc(O)cc3)cc2)CC1 | 6140 nM |  |  |  | 
19 | CN1CCCN(c2ccc(C(=O)Nc3c(O)cccc3NC(=O)c3ccc(F)cc3)cc2)CC1 | 349 nM |  |  |  | 
20 | CN1CCCN(c2ccc(C(=O)Nc3c(O)cccc3NC(=O)c3ccc(Cl)cc3)cc2)CC1 | 64.2 nM | 5.3 µM | 1.42 | 1.32 | 
21 | CN1CCCN(c2ccc(C(=O)Nc3c(O)cccc3NC(=O)c3ccc(Br)cc3)cc2)CC1 | 59.8 nM | 6.7 µM | 1.41 | 1.62 | 
22 | COc1ccc(C(=O)Nc2cccc(O)c2NC(=O)c2ccc(N3CCCN(C)CC3)cc2)s1 | 86.1 nM | 3.8 µM | 2.17 | 1.9 | 
23 | CN1CCCN(c2ccc(C(=O)Nc3c(O)cccc3NC(=O)c3ccc(Cl)s3)cc2)CC1 | 41.3 nM | 5.8 µM | 1.48 | 1.27 | 
24 | CN1CCCN(c2ccc(C(=O)Nc3c(O)cccc3NC(=O)c3ccc(Br)s3)cc2)CC1 | 41.4 nM | 7.1 µM | 1.53 | 1.22 | 
25 | COc1ccc(C(=O)Nc2cccc(O[C@@H]3O[C@H](C(=O)O)[C@@H](O)[C@H](O)[C@H]3O)c2NC(=O)c2ccc(N3CCCN(C)CC3)cc2)cc1 | 28.6 nM | 2.5 µM |  |  | CD (Plasma [7]): 0.95 µM; Ki (Coagulation factor X [8]): 20 nM; Ki (Trypsin): > 100000 nM; Ki (Prothrombin): > 100000 nM; Ki (Plasma kallikrein): 17000 nM; Papp at 2 h [5]: < 0.2 ×10⁻⁶ cm/s; CLint scaled at 0.2 µM [6]: 90.6 mL/min/kg; Tmax (Rattus norvegicus [9]): 0.5 h; Cmax (Rattus norvegicus [10]): 9439.5 ng/mL; AUC (Rattus norvegicus [11]): 38539.2 ng·h/mL
26 | COc1ccc(C(=O)Nc2cccc(O)c2NC(=O)c2ccc(N3CCCN(C)CC3)cc2)cc1.O=C(O)/C=C\C(=O)O |  |  |  |  | Tmax [12]: 2 h; Cmax [13]: 175 ng/mL; AUC(0-t) at 24 h [14]: 1290 ng·h/mL
27 | COc1ccc(C(=O)Nc2cccc(O)c2NC(=O)c2ccc(N3CCCN(C)CC3)cc2)cc1 [DAREXABAN] | 54.6 nM | 4.1 µM | 3.49 | 2.09 | CD (Plasma [7]): 1.2 µM; Ki (Coagulation factor X [8]): 31 nM; Ki (Trypsin): > 100000 nM; Ki (Prothrombin): > 100000 nM; Ki (Plasma kallikrein): 11000 nM; Papp at 2 h [5]: 30 ×10⁻⁶ cm/s; CLint scaled at 0.2 µM [6]: 1910 mL/min/kg
